Reference: ChEMBL document CHEMBL3102834, “Discovery of 5-substituted pyrrolo[2,3-d]pyrimidine antifolates as dual-acting inhibitors of glycinamide ribonucleotide formyltransferase and 5-aminoimidazole-4-carboxamide ribonucleotide formyltransferase in de novo purine nucleotide biosynthesis: implications of inhibiting …” (J Med Chem, 2013)
Active and inactive are the calls of the source. No cut-off for these calls is given here.

Columns and labels:
KB [1] = test: Cell cycle arrest in human KB cells assessed as accumulation at S phase at 1 uM after 96 hrs by propidium iodide staining-based flow cytometry (reference value: 15.9%); type: functional
KB [2] = test: Cell cycle arrest in human KB cells assessed as accumulation at G1/G0 phase at 1 uM after 96 hrs by propidium iodide staining-based flow cytometry (reference value: 67.4%); type: functional
KB [3] = test: Cell cycle arrest in human KB cells assessed as accumulation at sub-G1 phase at 1 uM after 96 hrs by propidium iodide staining-based flow cytometry (reference value: 3.5%); type: functional
KB [4] = test: Cytotoxicity against human KB cells at 10 uM incubated for 48 hrs followed by compound washout measured after 10 days by colony forming assay; type: functional, cell-based
Outline: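 About 500 KB cells were plated in FF-RPMI/DFBS with 2 nM LCV for 24 h. Drug (0–10 μM) was then added, and exposure is stated as 24 h in Methods and 48 h in the legend. Medium was replaced with drug-free FF-RPMI plus 2 nM LCV for 8–10 days. Colonies were fixed with 5% TCA, stained with 1% methylene blue in borate buffer pH 8.8, and counted; three experiments.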

KB [5] = test: Cytotoxicity against human KB cells expressing human RFC/FRalpha/PCFT after 96 hrs by CellTitre-Blue fluorescence assay in presence of AICA; type: functional, cell-based
Outline: (§1)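 KB cells were grown in FF-RPMI with DFBS and 2 nM LCV, exposed to antifolate (0–1 μM) for 96 h at 37 °C, and read by CellTiter-Blue fluorescence. IC50 was taken from dose–response curves relative to untreated cells. Protection arms added adenosine 60 μM, thymidine 10 μM, AICA 320 μM, or folic acid 200 nM. Means of 3–10 experiments.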

KB [6] = test: Cytotoxicity against human KB cells expressing human RFC/FRalpha/PCFT after 96 hrs by CellTitre-Blue fluorescence assay in presence of adenosine; type: functional, cell-based; outline: as §1
[7] = molecular target: Folate receptor alpha (Homo sapiens) (UniProt P15328); test: Displacement of [3H]folic acid from human FRalpha expressed in chinese hamster RT16 cells after 15 mins by scintillation counting analysis; type: cell-based
Outline: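 FRα-expressing RT16 CHO cells (~1.5 × 10^6) were grown as monolayers. Bound folates were stripped with ice-cold acetate buffer (pH 3.5), then neutralised with HEPES-buffered saline (pH 7.4). Cells were then competed with [3H]folic acid against graded unlabelled ligand. Bound label read by scintillation, normalised to Folin-phenol protein (pmol/mg). Relative affinity = inverse molar ratio for 50% displacement, folic acid set at 1. Three experiments.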

KB [8] = test: Cytotoxicity against human KB cells expressing human RFC/FRalpha/PCFT after 96 hrs by CellTitre-Blue fluorescence assay in presence of folic acid; type: functional, cell-based; outline: as §1
[9] = Cytotoxicity against chinese hamster R2(VC) cells after 96 hrs by CellTitre-Blue fluorescence assay; type: functional, cell-based; conditions: Cricetulus griseus
Outline: (§2)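 CHO sublines were grown in FF-RPMI/DFBS; transfectants were maintained with G418. Cells were exposed to antifolate (0–1 μM) for 96 h at 37 °C with 2 nM LCV (RT16) or 25 nM LCV (R2/PCFT4). PC43-10 cells were grown in standard RPMI1640/DFBS instead. FRα specificity was tested by adding 200 nM folic acid. Viable cells were read by CellTiter-Blue fluorescence (ex 560/em 590), and IC50 was taken from dose–response curves; means of 3–10 experiments.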

R2 [10] = test: Cytotoxicity against chinese hamster R2 cells expressing human PCFT4 after 96 hrs by CellTitre-Blue fluorescence assay; type: functional, cell-based, Cricetulus griseus; conditions: R2, 96 h
[11] = Cytotoxicity against chinese hamster RT16 cells expressing human FRalpha after 96 hrs by CellTitre-Blue fluorescence assay; type: functional, cell-based; conditions: Cricetulus griseus, RT16, 96 h; outline: as §2
[12] = Cytotoxicity against chinese hamster RT16 cells expressing human FRalpha after 96 hrs by CellTitre-Blue fluorescence assay in presence of folic acid; type: functional, cell-based; conditions: Cricetulus griseus, RT16, 96 h; outline: as §2
[13] = Cytotoxicity against chinese hamster PC43-10 cells expressing human RFC after 96 hrs by CellTitre-Blue fluorescence assay; type: functional, cell-based; conditions: Cricetulus griseus, PC43-10, 96 h; outline: as §2
KB [14] = test: Cell cycle arrest in human KB cells after 48 hrs by propidium iodide staining-based flow cytometry; type: functional
Outline: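 KB cells exposed to 1 μM drug for 48 h in FF-RPMI with 10% DFBS and 2 nM LCV, harvested by trypsin and fixed in ice-cold ethanol. Stained with 50 μg/mL PI plus 100 μg/mL RNase for at least 20 min at room temperature in the dark. Flow cytometry counted at least 10 000 events. G1/G0, S, G2/M and sub-G1 fractions were fitted by Watson Pragmatic model.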

[15] = molecular target: Bifunctional purine biosynthesis protein ATIC (Homo sapiens) (UniProt P31939); test: Inhibition of AICARFTase in human KB cells assessed as accumulation of ZMP at 1 uM after 48 hrs by HPLC analysis; type: cell-based
Outline: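 KB cells were treated with 1 μM drug for 48 h in FF-RPMI/10% DFBS with 2 nM LCV. Metabolites were extracted with 5% TCA and then ether. They were separated by SAX ion-exchange HPLC using an NH4H2PO4 gradient (5 mM pH 2.8 to 750 mM pH 3.9) over 25 min with detection at 280 nm. ZMP was quantified against a standard curve with an AraCMP internal control; three experiments.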

[16] = (§3) Inhibition of GARFTase in human KB cells assessed as incorporation of [14C]-glycine into [14C]-formyl GAR incubated 30 mins prior to [14C]-glycine addition measured after 16 hrs by radiometric assay in presence of azaserin; type: cell-based
Outline: (§4)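 KB cells were preincubated 1 h in folate- and glutamine-free medium with 2 nM LCV and a range of drug concentrations. Azaserine (4 μM final) was added for 30 min, then 2 mM glutamine and [14C(U)]glycine (0.1 mCi/L) for 16 h at 37 °C. TCA extracts were ether-washed and run on AG1×8 anion exchange. [14C]formyl GAR was measured per mg protein, and IC50 was set against DMSO controls; three experiments.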

KB [17] = test: as §3; type: cell-based; outline: as §4
KB [18] = test: Induction of apoptosis in human KB cells assessed as viable cells at 1 uM after 96 hrs by Annexin V-FITC/7-AAD staining-based flow cytometry (RVB = 89.6%); type: functional; conditions: read-out: Activity
KB [19] = test: Induction of apoptosis in human KB cells assessed as necrotic cells at 1 uM after 96 hrs by Annexin V-FITC/7-AAD staining-based flow cytometry (RVB = 7.80%); type: functional
KB [20] = test: Induction of apoptosis in human KB cells assessed as late apoptotic cells at 1 uM after 96 hrs by Annexin V-FITC/7-AAD staining-based flow cytometry (reference value: 2.09%); type: functional
KB [21] = test: Induction of apoptosis in human KB cells assessed as early apoptotic cells at 1 uM after 96 hrs by Annexin V-FITC/7-AAD staining-based flow cytometry (reference value: 0.485%); type: functional
R2 [22] = test: Cytotoxicity against chinese hamster R2 cells after 96 hrs by CellTitre-Blue fluorescence assay; conditions: Cricetulus griseus, R2, 96 h

Sequence of Folate receptor alpha (Homo sapiens) (P15328 25-234 limits assumed): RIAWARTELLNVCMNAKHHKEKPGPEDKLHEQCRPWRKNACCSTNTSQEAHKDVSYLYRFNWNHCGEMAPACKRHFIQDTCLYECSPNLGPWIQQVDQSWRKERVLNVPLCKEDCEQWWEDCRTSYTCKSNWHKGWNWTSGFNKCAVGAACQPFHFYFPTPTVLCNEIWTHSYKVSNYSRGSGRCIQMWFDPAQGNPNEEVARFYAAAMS
Sequence of Bifunctional purine biosynthesis protein ATIC (Homo sapiens) (P31939 whole entry, looked up): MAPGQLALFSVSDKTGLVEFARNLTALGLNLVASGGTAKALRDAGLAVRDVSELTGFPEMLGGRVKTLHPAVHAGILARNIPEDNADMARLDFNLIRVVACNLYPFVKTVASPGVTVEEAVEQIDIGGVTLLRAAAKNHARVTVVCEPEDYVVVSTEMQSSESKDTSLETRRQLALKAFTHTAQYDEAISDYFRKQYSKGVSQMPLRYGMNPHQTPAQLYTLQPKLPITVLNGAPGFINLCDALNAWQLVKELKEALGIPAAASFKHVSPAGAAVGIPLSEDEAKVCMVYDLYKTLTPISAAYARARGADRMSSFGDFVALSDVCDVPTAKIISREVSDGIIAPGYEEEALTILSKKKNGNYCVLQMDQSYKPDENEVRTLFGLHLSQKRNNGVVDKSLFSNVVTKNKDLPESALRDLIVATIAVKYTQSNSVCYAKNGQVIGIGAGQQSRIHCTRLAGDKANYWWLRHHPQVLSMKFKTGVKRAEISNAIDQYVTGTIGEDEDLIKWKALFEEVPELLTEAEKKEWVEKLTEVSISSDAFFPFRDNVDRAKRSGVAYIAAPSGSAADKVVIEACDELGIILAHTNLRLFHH

## Nc1nc2[nH]cc(CCCCc3ccc(C(=O)N[C@@H](CCC(=O)O)C(=O)O)cc3)c2c(=O)[nH]1
KB [1]
  Activity: 48.2%
KB [2]
  Activity: 12.9%
KB [3]
  Activity: 36.7%
KB [4]
  Activity: Active
KB [5]
  Activity: Active
KB [6]
  Activity: inactive
[7]
  Activity: Active
KB [8]
  IC50: 700 nM
[9]
  IC50: > 1000 nM
R2 [10]
  IC50: 840 nM
[11]
  IC50: 8.6 nM
[12]
  IC50: > 1000 nM
[13]
  IC50: 56.6 nM
KB [14]
  Activity: Active
[15]
  inhibition: Active
[16]
  IC50: 29.7 nM
KB [17]
  inhibition: Dose-dependent effect
KB [18]
  viability at 1 µM: 39%
KB [19]
  Activity: 0.456%
KB [20]
  Activity: 26.7%
KB [21]
  Activity: 33.8%
R2 [22]
  IC50: > 1000 nM
